TAAR1 ag – agonists of human TAAR1. CHO RD-HGA16 TAAR1, Fluo-8 calcium fluorescence; vehicle wells 0%, saturating PEA agonist 100%. activation, % at 3 µM. 360,000 compounds, 0.99% hits;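 active = activation above the mean activation of all test compounds in the run plus 3 SD, cut at about 38% in these data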
Target sequence (Q96RJ0 whole entry, looked up): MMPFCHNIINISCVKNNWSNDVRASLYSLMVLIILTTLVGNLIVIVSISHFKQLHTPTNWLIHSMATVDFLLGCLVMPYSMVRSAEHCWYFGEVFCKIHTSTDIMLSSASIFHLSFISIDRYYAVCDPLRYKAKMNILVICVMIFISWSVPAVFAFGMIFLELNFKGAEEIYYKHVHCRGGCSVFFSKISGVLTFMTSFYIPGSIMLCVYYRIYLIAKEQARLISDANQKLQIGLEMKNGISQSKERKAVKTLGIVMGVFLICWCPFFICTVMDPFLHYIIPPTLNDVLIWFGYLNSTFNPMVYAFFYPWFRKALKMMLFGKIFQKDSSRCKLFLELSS
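Signal – calcium-sensitive Fluo-8 signal, excitation 470-495, emission 515-575 nm · System – RD-HGA16 (CHO) cells co-expressing Gα16 and hTAAR1 · Incubation – 17-24 h seeding, 75 min 37 °C dye, 30 min RT · Compound dosing – 3 µM single concentration · Repeats – no replicates (n 1)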
NS3 helicase inh – HCV NS3 helicase inhibition; AID 1800; inhibition, % at 10.9 µM; 290,000 compounds, 0.56% hits; NS3 helicase DNA unwinding, Cy5 molecular beacon fluorescence;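 active = inhibition above the mean of all tested compounds plus 3 SD, set per campaign, cut at about 35% in these data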;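 note: 0% = DMSO wells and 100% = thioflavine S control wells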
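System: HCV NS3 helicase fragment; control set: DMSO and thioflavine S; technique: Cy5 fluorescence at 0 and 60 min, beacon hairpin quenching; reagent: beacon DNA duplex substrate plus ATP; replicates: singlicate; schedule: 1 h reaction at 25 °C, ATP-initiated; medium: MOPS buffer pH 6.5 with MgCl2, DTT, Tween20, BSA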
HCV core dimer – blocks dimerization of HCV core protein; TR-FRET GST/Flag-core106 dimerization, 1536-well; inhibition, % at 5 µM; 300,000 compounds, 0.33% hits; AID 1899;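 active = inhibition above the mean of all tested compounds plus 3 SD, set per screening campaign, cut at about 45% in these data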
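System – GST-tagged and Flag-tagged HCV core protein residues 1-106 · Repeats – one well for each compound · Technique – TR-FRET 671 and 617 nm emission · Doses – one concentration, 5 µM, in 0.5% DMSO · Times – 4 h, 22.5 °C incubation · Also added – Eu donor and XL665 acceptor anti-tag antibodies · Measure – percent inhibition of core106 dimerization signal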
rCAG binder – binds r(CAG) RNA repeats; r(CAG) RNA repeat, TO-PRO-1 dye displacement fluorescence; inhibition, % at 3 µM; 370,000 compounds, 1.3% hits;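 active = inhibition above the plate cutoff, the mean of all test compounds on that plate plus 3 SD, cut at about 35% in these data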;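 note: 0% = DMSO alone and 100% = 100 µM mitoxantrone as full dye displacement; higher means more dye released from RNA so lower well fluorescence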
TAAR1 antagonist – human TAAR1 antagonism. Q96RJ0. AID 624466. 360,000 compounds, 1.5% hits. CHO RD-HGA16 TAAR1, Fluo-8 calcium fluorescence, antagonist. inhibition, % at 3 µM;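 active = inhibition above a per-plate cutoff, the mean inhibition of test compounds on that plate plus 3 SD, cut at about 49% in these data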;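 note: 0% = DMSO plus EC80 beta-PEA response and 100% = DMSO alone without agonist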
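Test system: RD-HGA16 CHO cells with stable hTAAR1 and Gα16 / Probe or stimulus: EC80 β-phenethylamine stimulus / Times: seeding 17-24 h prior, 75-min 37 °C, 30-min RT dye loading / Detection: Fluo-8 calcium-sensitive fluorescence / Read-out basis: % inhibition scaled between DMSO and EC80 PEA controls / Repeats: singlicate, one well per test compound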
TAAR1 ag conf – human TAAR1 agonism, confirmed; activation, % at 3 µM; 2,400 compounds, 82% hits; CHO RD-HGA16 TAAR1, Fluo-8 calcium fluorescence; scaled: DMSO 0%, maximal phenethylamine 100%; shares compounds with TAAR1 ag; AID 651783;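 active = activation above a cutoff set at the run's mean compound activation plus 3 SD, cut at about 39% in these data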
Ga16 nonsel ag – counter-screen for TAAR1 agonists: nonselective agonists in parental cells | CHO-Ga16 parental, Fluo-8 calcium fluorescence; normalized to maximal ATP response, DMSO zero | activation, % at 3 µM | 2,400 compounds, 50% hits | shares compounds with TAAR1 ag;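 active = activation above the run cutoff, the mean activation over all tested wells plus 3 SD, cut at about 12% in these data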;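 note: 0% = DMSO wells and 100% = maximal ATP response on the peak over basal ratio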
TAAR1 desens – TAAR1 response desensitization, agonist counter-screen; 2,400 compounds, 46% hits; inhibition, % at 3 µM; CHO RD-HGA16 hTAAR1, Fluo-8 calcium, beta-PEA response inhibition; shares compounds with TAAR1 ag; AID 651951;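 active = inhibition above the run cutoff, the mean inhibition of all test compounds plus 3 SD, cut at about 49% in these data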;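 note: beta-PEA stimulus applied at its EC80; loss of beta-PEA calcium signal after compound pretreatment read as receptor desensitization; 0% = DMSO with beta-PEA at EC80 and 100% = DMSO alone without agonist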
Ga16 antag count – counter-screen for TAAR1 agonists: nonselective Ga16 antagonists; 2,400 compounds, 39% hits; inhibition, % at 3 µM; shares compounds with TAAR1 ag; CHO-Ga16 ATP-induced calcium, Fluo-8 fluorescence;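 active = inhibition above the plate's mean compound inhibition plus 3 SD, computed per plate, cut at about 22% in these data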;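 note: 0% = EC80 ATP with DMSO and 100% = DMSO wells without ATP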
Starred values were filed as active, the others as inactive; / = no result shown; ! = repeats disagree. Rows were chosen to be rich in hits. Some 3.7% of all compounds tested hit in one or more screens of this group.

SMILES	TAAR1 ag	NS3 helicase inh	HCV core dimer	rCAG binder	TAAR1 antagonist	TAAR1 ag conf	Ga16 nonsel ag	TAAR1 desens	Ga16 antag count
CCCCN(C)C1=CC2=CC(=C(C#N)C#N)CCC2CC1 (stereo not drawn)	992*	4	-15	-420	108*	763*	872*	106*	103*
Nc1ccc(OC(=O)Nc2ccc(O)cc2)cc1	0	7	3	0	8	/	/	/	/
O=c1nc(N2CCCC2)nc(Nc2ccccc2)[nH]1	/	-2	1	8	/	/	3	/	5
Cn1c(-c2ccc3c(c2)OCO3)cc(=O)c2ccccc21	-1	5	-3	1	2	/	/	/	/
CC(C(=O)Nc1ccc2c(c1)OCCO2)c1ccc([N+](=O)[O-])cc1 (stereo not drawn)	128*	-27	3	1	76*	123*	85*	78*	40*
C/C=C/c1ccc(OCC(O)CNCCc2ccc(OC)cc2)c(OC)c1 (stereo not drawn)	63*	-36	-6	-2	12	96*	29*	46	11
COc1ccc(C2CC(c3ccccc3)=NN2c2ccc(S(N)(=O)=O)cc2)cc1OC (stereo not drawn)	7	-21	6	10	34	/	/	/	/
COc1cccc(CN2CCN(Cc3cc4ccccc4[nH]3)CC2CCO)c1 (stereo not drawn)	63*	-18	-9	-8	69*	70*	49*	81*	56*
COc1cccc(-c2nc(CS(=O)(=O)CC(=O)NCCc3ccccc3)c(C)o2)c1	71*	-7	8	-6	29	94*	21*	67*	12
COc1ccc(OCC(=O)N2CCc3ccccc3C2)cc1	/	-3	-15	-1	/	/	0	/	11
O=C(Nc1ccc2nccnc2c1)Nc1ccccc1Cl	8	17	-10	1	7	/	/	/	/
Cc1ccccc1-c1nc(CS(=O)(=O)CC(=O)NCCc2ccccc2)c(C)o1	72*	-3	5	-10	24	76*	4	63*	16
Oc1ccccc1-c1cc(C(F)(F)C(F)F)[nH]n1	13	-19	1	0	22	/	/	/	/
O=C(C1=C(O)C(=O)N(CCc2ccccc2)C1c1cccnc1)c1ccco1 (stereo not drawn)	47*	6	-3	7	-1	59*	5	4	-3
Cc1ccc(C)c(N=Cc2cc3c(cc2[N+](=O)[O-])OCO3)c1	10	18	6	22	-22	/	/	/	/
Cc1cc(C)cc(N(CC(=O)NC2CCC(C)CC2)S(=O)(=O)c2ccc(Cl)s2)c1 (stereo not drawn)	/	/	/	6	/	/	/	/	/
Cc1cccc(C(=O)NC(=S)NNC(=O)c2ccc(Cl)cc2)c1	171*	23	-7	17	104*	159*	121*	107*	93*
CC(Oc1ccc(Cl)cc1)C(=O)Nc1ccc(S(=O)(=O)N2CCOCC2)cc1 (stereo not drawn)	110*	-11	12	1	48	114*	72*	75*	42*
Oc1ccc(C=NCC2COc3ccccc3O2)cc1 (stereo not drawn)	/	8	0	1	/	/	4	/	3
Cc1ccc(CNC(=O)c2cccc3c2C(=O)c2ccc(N4CCOCC4)cc2S3(=O)=O)cc1	23	/	/	-5	40	/	/	/	/
CCC(C(=O)OCC(=O)Nc1ccc(F)cc1)c1ccccc1 (stereo not drawn)	0	/	/	-2	15	/	/	/	/
Cc1cc(C)n2nc(C(=O)NCCc3ccccc3)nc2n1	63*	10	-7	1	-4	54*	0	9	4
Cn1c2ccccc2c2cc(C(=O)NNC(=O)CCl)sc21	1	14	3	7	16	/	/	/	/
COC(=O)c1c(-c2cc(C)ccc2C)csc1NC(=O)C1CC=CCC1C(=O)O (stereo not drawn)	11	28	9	30	0	/	/	/	/
O=C(O)c1ccc(NC(=O)c2cn(-c3ccccc3)nc2-c2ccccc2)cc1	10	13	6	24	42	/	/	/	/
